From PubChem
Most compounds without a hit are left out; they make up all but 1.8% or so of the library.
SIAE inh: human SIAE inhibitors, primary screen, biochemical, fluorescence polarization, FP-Rh probe, 1536-well HTS; hit rate 0.69% among 370,000; SIAE FP-Rh probe binding; AID 1053197, 2014; inhibition, % at 9.66 µM; Sialate O-acetylesterase (Homo sapiens), Q9HAT2;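 active = inhibition above a cutoff: mean of compounds within the control limits plus 3 SD of those, cut at about 17% in these data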
HTRA1 inhibitor: HTRA1 serine protease inhibitors, primary screen, biochemical, fluorescence polarization, HTS. recombinant HTRA1, FP-rhodamine activity-based probe. inhibition, % at 5.96 µM. hit rate 0.5% among 340,000. AID 504803, 2011; in the data active = inhibition above about 36%
Target sequence (Q92743 whole entry, looked up): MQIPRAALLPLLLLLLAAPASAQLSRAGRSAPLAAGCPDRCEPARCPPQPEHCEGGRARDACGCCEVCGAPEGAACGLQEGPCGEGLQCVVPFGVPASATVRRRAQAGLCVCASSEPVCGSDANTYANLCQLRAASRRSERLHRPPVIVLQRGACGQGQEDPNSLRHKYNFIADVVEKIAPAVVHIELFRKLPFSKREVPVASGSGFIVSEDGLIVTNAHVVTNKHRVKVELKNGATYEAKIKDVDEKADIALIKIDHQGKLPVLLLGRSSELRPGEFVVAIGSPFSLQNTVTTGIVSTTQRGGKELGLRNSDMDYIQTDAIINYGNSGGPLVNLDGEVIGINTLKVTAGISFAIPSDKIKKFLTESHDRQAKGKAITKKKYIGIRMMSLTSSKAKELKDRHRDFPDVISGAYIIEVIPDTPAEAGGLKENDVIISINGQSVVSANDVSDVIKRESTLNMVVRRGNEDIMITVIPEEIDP
TCR-CD3 inh: inhibitors of human TCR-CD3 interaction, primary screen, biochemical, fluorescence, TAMRA-labeled TCR probe | inhibition, % at 9.4 µM | hit rate 0.37% among 360,000 | AID 651800, 2012; in the data active = inhibition above about 19%;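 note: recombinant mutant TCR 2C K166C tagged with TAMRA read by polarization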
ARNT-TACC3 inh: disruptors of ARNT/TACC3 protein interaction, primary screen, biochemical, AlphaScreen, single concentration. AID 623870, 2012. inhibition, % at 9.99 µM. AlphaScreen His-ARNT PAS-B/GST-TACC3 binding, luminescence; TACC3 fragment carries E629A point mutation. hit rate 0.66% among 390,000. Transforming acidic coiled-coil-containing protein 3 (Homo sapiens), Q9Y6A5;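 active = mean inhibition of replicates at least 50% and at least half of replicates each reaching 50%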
mABHD4 FP: ABHD4 inhibitors, primary screen, biochemical, fluorescence polarization, mouse. (Lyso)-N-acylphosphatidylethanolamine lipase (Mus musculus), Q8VD66. purified mABHD4, FP-Rh probe fluorescence polarization. inhibition, % at 8.92 µM. hit rate 0.54% among 370,000. AID 720543, 2013;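 active = inhibition exceeding the mean over every tested compound plus 3 SD, cut at about 30% in these data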
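Test system: mABHD4 protein | Buffer or medium: HEPES pH 7.0 buffer, 150 mM NaCl, 0.01% Pluronic F-127 | Probe or stimulus: FP-Rh fluorescent activity-based probe, added after compound pre-incubation | Timing: Pre-incubation 45 min, probe exposure 60 min, at 25 °C | Technique: Fluorescence polarization, excitation 525 nm, emission 598 nm, BODIPY TMR filters | Repeats: Single well per compound (singlicate)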
mABHD4 conf: ABHD4 inhibitors, retest, confirmation, biochemical, fluorescence polarization, mouse. hit rate 55% among 1,800. inhibition, % at 8.92 µM. shares compounds with mABHD4 FP. AID 720658, 2013. purified mABHD4, FP-Rh probe fluorescence polarization;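 active = mean inhibition across replicates above the hit cutoff set in the primary screen, cut at about 30% in these data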
Of the large screens only hits and unclear results are named; the others gave an inactive call (follow-up assays come after a bar, where shown).

COc1ccc2c(c1OC)CN(C)CCc1cc3c(cc1C(O)C2)OCO3 (configuration not stated)	none (no result: SIAE inh, TCR-CD3 inh, mABHD4 FP)
Cc1csc(N=Cc2ccc([N+](=O)[O-])o2)n1	mABHD4 FP 30 (no result: ARNT-TACC3 inh) | mABHD4 conf inactive
O=S(=O)(N[C@H]1CC[C@H](CCn2cc(-c3cccnc3)nn2)O[C@H]1CO)c1ccc(F)cc1	none (no result: SIAE inh, HTRA1 inhibitor, TCR-CD3 inh, mABHD4 FP)
CCN(CC)c1ccc(/C=N/Nc2nc3ccccc3[nH]2)cc1	mABHD4 FP 30 | mABHD4 conf 47
CCOc1ccc(-n2cc(C(=O)Nc3cccc(OC)c3)c3cc(OC)c(OC)cc3c2=O)cc1	none
C[C@@H]1CCCCO[C@H](CN(C)S(=O)(=O)c2ccc(F)cc2)[C@H](C)CN([C@@H](C)CO)C(=O)c2cc(NC(=O)C3CCCCC3)ccc2O1	none (no result: SIAE inh, HTRA1 inhibitor, TCR-CD3 inh, mABHD4 FP)
CN1C(=O)c2cc(NC(=O)C3CCCC3)ccc2OC[C@H]2O[C@H](CC(=O)NCC3CC3)CC[C@@H]21	none (no result: SIAE inh, HTRA1 inhibitor, TCR-CD3 inh, mABHD4 FP)
CCc1cccc(C)c1NC(=O)COC(=O)c1c2c(nc3ccccc13)/C(=C\c1cccs1)CCC2	none
Cc1cc(-c2ccc3c(c2)COc2c4ccccc4nn2-3)on1	mABHD4 FP 31 | mABHD4 conf inactive
O=C(CSc1ccc(-c2ccco2)nn1)c1cccc([N+](=O)[O-])c1	mABHD4 FP 31 | mABHD4 conf inactive
O=C(Nc1cccc(Cl)c1)c1cc(N=Nc2ccc([N+](=O)[O-])cc2Cl)ccc1O	SIAE inh 22, mABHD4 FP 33 | mABHD4 conf 70
c1ccc(CCCN2CCOCC2)cc1	none
CCOc1ccc(NC2=CC(=O)C(=O)c3ccccc32)cc1	mABHD4 FP 32 | mABHD4 conf inactive
O=C(Oc1ccc(Cl)c2cccnc12)N1CCOCC1	none
CN(C)c1ccc(C(CNC(=O)c2ccccc2Br)c2c[nH]c3ccccc23)cc1 (configuration not stated)	none
Clc1ccc2nc(-c3ccc(Cl)nc3)[nH]c2c1	none
CCOC(=O)c1c(NC(C)=O)sc2c(O)cccc12	none
C[C@H](CO)N1C[C@H](C)[C@@H](CN(C)C(=O)Cc2cccnc2)Oc2ncc(C#Cc3ccccc3F)cc2C1=O	none (no result: SIAE inh, HTRA1 inhibitor, TCR-CD3 inh, mABHD4 FP)
Cc1cccc2c(N=Nc3ccc(S(=O)(=O)Nc4ccc(Cl)cc4)cc3[N+](=O)[O-])c(O)[nH]c12	mABHD4 FP 40 | mABHD4 conf 38
COc1ccc(OC)c(N/C(C)=C/C(=O)c2ccccc2)c1	none
COc1ccc(-n2nc3c(=O)[nH][nH]c3cc2=O)cc1	mABHD4 FP 32 (no result: ARNT-TACC3 inh) | mABHD4 conf 42
Cc1cccc(OCCC(=O)Nc2ccc(N3CCOCC3)cc2N2CCOCC2)c1	mABHD4 FP 35 | mABHD4 conf inactive
O=S(=O)(c1ccc(NC(=S)N/N=C/c2ccc(O)c(O)c2)cc1)N1CCOCC1	mABHD4 FP 31 | mABHD4 conf inactive
Cc1nnc(Nc2ccc(O)cc2)[nH]c1=O	mABHD4 FP 43 (no result: ARNT-TACC3 inh) | mABHD4 conf inactive
CC(C)[C@@H](CO)NC(=O)[C@H]1O[C@@H](n2cnc3c(N)ncnc32)[C@H](O)[C@@H]1O	none (no result: HTRA1 inhibitor, ARNT-TACC3 inh)
COc1ccccc1S(=O)(=O)N[C@@H]1CC[C@H](CCNC(=O)C2CCOCC2)O[C@H]1CO	none (no result: SIAE inh, HTRA1 inhibitor, TCR-CD3 inh, mABHD4 FP)
Oc1ccc(Cl)cc1Nc1nc(NCC2CCCO2)c2ccccc2n1 (configuration not stated)	mABHD4 FP 35 | mABHD4 conf 31
COC(=O)C1=C(O)/C(=C\c2ccc(CNS(=O)(=O)c3ccccc3)o2)N=C1C	mABHD4 FP 32 | mABHD4 conf inactive
O=C(C1CCOCC1)N1C[C@H]2[C@@H](c3ccccc31)[C@H](CO)N2C(=O)c1ccccc1	none (no result: SIAE inh, HTRA1 inhibitor, TCR-CD3 inh, mABHD4 FP)
NS(=O)(=O)c1ccc(-c2ccc(/C=C3\NC(=S)NC3=O)o2)cc1	ARNT-TACC3 inh 58, mABHD4 FP 39 | mABHD4 conf inactive
O=C1CC(c2ccc(F)cc2)CC(O)=C1C1NCCc2ccccc21 (configuration not stated)	none
CCNC(=O)C[C@@H]1CC[C@H]2[C@H](COc3ccc(NC(=O)Nc4ccc(F)cc4)cc3C(=O)N2C)O1	none (no result: SIAE inh, HTRA1 inhibitor, TCR-CD3 inh, mABHD4 FP)
O=C1C=C(Nc2ccccc2O)c2ccccc2C1=O	mABHD4 FP 48 | mABHD4 conf inactive
Cc1ccc2c(c1)c1c3n2CCCNC3CCC1 (configuration not stated)	none
CCc1ccc(Nc2n[n+](-c3ccccc3)c(-c3c(Cl)cccc3Cl)s2)cc1	mABHD4 FP 42 | mABHD4 conf 47
CCOc1ccc(S(=O)(=O)N(C)CC(=O)NCc2ccco2)cc1	none
Cc1ccc(C(=O)N/N=C/c2cccc(OC(=O)/C=C/c3ccco3)c2)cn1	none (no result: HTRA1 inhibitor, ARNT-TACC3 inh)
COc1ccccc1C#Cc1ccc([C@H]2[C@@H](CO)N3CCCCN(C(=O)C4CCCC4)C[C@@H]23)cc1	none (no result: SIAE inh, HTRA1 inhibitor, TCR-CD3 inh, mABHD4 FP)
O=C(O)c1ccc(N/N=C/c2ccc(-c3ccccc3Cl)o2)cc1	mABHD4 FP 40 | mABHD4 conf 46
c1cc2c(cc1C1CCCCC1)c1c3n2CCCNC3CCC1 (configuration not stated)	mABHD4 FP 36 | mABHD4 conf 57
O=C(NCCCO)c1ccc2nc(-c3ccco3)c(-c3ccco3)nc2c1	ARNT-TACC3 inh 47, mABHD4 FP 37 | mABHD4 conf inactive
CSC1=NC(C)(C)C=C(/C=C/c2ccc(Cl)cc2Cl)N1	none
C[C@@H]1CN([C@H](C)CO)C(=O)c2cc(C#C[C@@H](C)O)cnc2O[C@@H]1CN(C)C(=O)c1ccc(F)cc1	none (no result: SIAE inh, HTRA1 inhibitor, TCR-CD3 inh, mABHD4 FP)
O=[N+]([O-])c1ccccc1C(=Nc1ccccc1)c1c(O)cc(O)cc1O	mABHD4 FP 30 (no result: ARNT-TACC3 inh) | mABHD4 conf inactive
CN=CC1=C(O)c2ccccc2C1=O	none
CC1SC(=S)N(c2ccc(N(C)C)cc2)C1=O (configuration not stated)	mABHD4 FP 33 | mABHD4 conf inactive
CN(C)c1ccc(/C=[N+](\[O-])C2SC(=S)N(C)C2(C)C)cc1 (configuration not stated)	none
O=C(O)c1ccc(N/N=C/c2ccc(-c3ccc(Br)cc3)o2)cc1	mABHD4 FP 42 | mABHD4 conf 84
COc1ccccc1OCC(=O)NCCNC(=O)COc1ccccc1OC	none
Cc1nc(C)c(-c2csc(Nc3ccc(O)c(C(=O)O)c3)n2)s1	mABHD4 FP 45 | mABHD4 conf 31
O=C(N/N=C/c1cc(Cl)ccc1O)C(=O)Nc1ccccc1OC(F)(F)C(F)F	none
NS(=O)(=O)c1cccc2c1c([N+](=O)[O-])cc1nc(O)c(O)nc12	mABHD4 FP 31 | mABHD4 conf inactive
